Most compounds without a hit are left out; they make up all but 4.1% or so of the library.
SMARCA2 activ: activators of SMARCA2 function; MG213 cells, MMTV-luciferase reporter, dexamethasone, overnight; activation, % at 9.1 µM; 370,000 tested, 1% active; in the data active = activation above about 7.8%;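 also: 0% = vehicle wells and 100% = reference activator wells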
MC4R antag cAMP: blocks human MC4R cAMP signaling; P32245; MC4R-expressing cells, MTII-stimulated cAMP, LANCE TR-FRET; inhibition, % at 6.5 µM; 360,000 tested, 0.48% active;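 active = inhibition above its plate's cutoff, the mean of tested wells on that plate plus 3 SD, cut at about 29% in these data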;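 also: 0% = Melanotan II alone and 100% = Melanotan II plus saturating MCL0020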
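System: U2OS cells stably expressing human melanocortin 4 receptor (MC4R). Reagent: Melanotan II challenge after compound preincubation. Doses: 6.5 µM. Times: 30-min compound, 1-h challenge, 1-h detection, room temperature. Measured by: TR-FRET with Eu-cAMP and labeled anti-cAMP, 671 nm. Replicates: singlicate.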
MC4R barr agon: agonists of human melanocortin 4 receptor (MC4R) beta-arrestin; U2OS MC4R beta-arrestin complementation, luminescence; percent of melanotan II response, DMSO zero; activation, % at 8.9 µM; 360,000 tested, 0.98% active;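 active = activation above a per-plate cutoff, the mean activation of sample wells on that plate plus 3 SD, cut at about 8% in these data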
MPTP block: blocks calcium-induced mitochondrial swelling | isolated mouse mitochondria, Ca2+ swelling absorbance, 30 min | inhibition, % at 10 µM | 360,000 tested, 1.4% active | AID 602449;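 active = inhibition of 50% or more, scaled per plate between neutral and stimulator controls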;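 also: 0% = DMSO wells given calcium and 100% = 1 mM EGTA wells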
ATG4B inh: inhibitors of human ATG4B cysteine protease; inhibition, % at 8.33 µM; AID 504462; ATG4B cleavage of LC3-PLA2, NBD-HPC fluorescence, 1 h; 340,000 tested, 0.51% active; in the data active = inhibition above about 40%
Target sequence (Q9Y4P1 whole entry, looked up): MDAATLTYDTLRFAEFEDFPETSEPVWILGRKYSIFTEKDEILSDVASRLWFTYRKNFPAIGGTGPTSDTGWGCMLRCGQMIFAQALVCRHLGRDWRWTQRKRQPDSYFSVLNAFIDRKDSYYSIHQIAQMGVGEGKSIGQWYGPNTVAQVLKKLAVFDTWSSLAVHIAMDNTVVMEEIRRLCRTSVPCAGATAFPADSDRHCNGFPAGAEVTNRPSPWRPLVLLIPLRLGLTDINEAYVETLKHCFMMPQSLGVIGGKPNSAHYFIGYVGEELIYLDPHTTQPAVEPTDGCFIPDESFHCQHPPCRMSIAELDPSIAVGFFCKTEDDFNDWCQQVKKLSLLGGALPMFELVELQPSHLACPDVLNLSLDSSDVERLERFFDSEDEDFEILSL
SMARCA2 act conf: confirmation of SMARCA2 (BRM) function activators; activation, % at 9.1 µM; 3,500 tested, 30% active; shares compounds with SMARCA2 activ; MG213 cells, MMTV-luciferase with dexamethasone, luminescence, overnight; MG213 cells expressing E1A, Rb sequestered; DMSO wells 0%, reference activator 100%;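 active = activation above its plate's cutoff, the mean activation of tested wells plus 3 SD, cut at about 7.9% in these data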
VP16 Luc act: activates GAL4-VP16 luciferase, flagging SMARCA2 activator hits. HEK293 GAL4-VP16 pG5luc reporter, luciferase luminescence; scaled: DMSO wells 0%, SAHA wells 100%. 3,500 tested, 41% active. shares compounds with SMARCA2 activ. activation, % at 9.1 µM;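 active = activation above the solvent-only control well mean plus 3 SD, averaged across control plates, cut at about 5.2% in these data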
An asterisk follows results filed as active; x = no result given.

SMILES	SMARCA2 activ	MC4R antag cAMP	MC4R barr agon	MPTP block	ATG4B inh	SMARCA2 act conf	VP16 Luc act
CCOc1ccc(N=C(C)C2=C(O)c3ccccc3C2=O)cc1	18.8*	20.0	1.5	3.5	4.1	8.5*	11.6*
O=C(CSc1nc2sc3c(c2c(=O)n1-c1ccc(Cl)cc1)CCCC3)c1ccccc1Cl	-2.8	x	x	x	x	x	x
COc1cccc(C(=O)Nc2ccc(NC(=O)C3CC3)cn2)c1	8.4*	21.9	0.1	0.8	-6.0	-0.5	8.2*
CCOc1ccc(CCN2C(=O)C3C4CCC(O4)C3C2=O)cc1OCC (stereo unspecified)	10.3*	1.9	-1.5	-1.3	-8.0	0.0	0.1
CC(C)Cc1cc(C(=O)N2N=C(C(F)F)CC2(O)C(F)F)c2ccccc2n1 (stereo unspecified)	0.3	1.4	-0.2	34.9	-12.4	x	x
CCOc1ccccc1NS(=O)(=O)c1ccc2c(c1)n(C)c(=O)c(=O)n2C	12.2*	15.3	-2.3	1.6	13.6	3.3	0.8
COCCN1Cc2cc(C(=O)OC)c3c(c2C1=O)c1cc(OC)ccc1n3S(C)(=O)=O	2.2	x	x	x	x	x	x
Cc1[nH]c2ccccc2c1CC(=O)Nc1ccc(Oc2cccnc2)cc1	-3.4	x	x	x	x	x	x
COC(=O)C1=C(C)N(Cc2ccc(F)cc2)C(=S)NC1c1cccc(OC)c1 (stereo unspecified)	8.6*	x	x	x	x	-3.7	0.7
COc1cccc(CC(=O)Nc2nc(C)cs2)c1	8.6*	9.2	0.0	-1.7	-6.2	4.1	2.4
Cc1sc(=NC(=O)c2ccco2)n(C)c1-c1ccc(F)cc1	8.8*	-0.5	-2.7	-0.8	-8.7	13.8*	11.6*
O=c1c2c(nc3cc(-c4cccc(Cl)c4)[nH]n13)CCC2	10.5*	6.2	2.1	1.0	-2.5	16.1*	13.0*
O=C(C=Cc1ccccc1Cl)c1ccccc1	5.8	18.4	-1.0	-1.5	0.4	x	x
NC(=O)c1ccc(-c2ncc(-c3ccccc3)o2)cc1	18.3*	-1.2	-1.9	0.1	15.5	17.4*	11.0*
CC(C)(C)c1ccc(-c2cn(C[C@H](Cc3ccccc3)n3c(=O)c4ccccc4n3Cc3ccco3)nn2)cc1	-2.6	x	x	x	x	x	x
COc1ccc2oc(C(=O)OCC(=O)Nc3ccccc3)c(C)c2c1	-1.3	-3.1	-2.1	1.3	-9.8	x	x
CC(C)(C)c1ccc(/C=N/NC(=O)c2ccccn2)cc1	9.8*	-0.2	-2.1	0.0	-6.9	2.4	9.0*
O=C(Cn1cc(SCc2cccc(Cl)c2)c2ccccc21)N1CCOCC1	18.4*	5.0	-2.5	-0.2	-9.4	2.8	5.4*
CC(C)=CC(=O)Nc1nc2ccc([N+](=O)[O-])cc2s1	1.0	5.8	2.2	6.5	1.0	x	x
OCC1OC(n2cnc3c(NCCc4ccccc4)ncnc32)C(O)C1O (stereo unspecified)	10.8*	15.9	0.0	-0.4	-6.5	5.5	7.8*
O=C(CN1CCc2onc(-c3ccc(-n4cc(COc5ccc([N+](=O)[O-])cc5)nn4)cc3)c2C1=O)N1CCOCC1	-3.9	x	x	x	x	x	x
COc1ccc(-n2c(CSc3ccc(Cl)cc3)n[nH]c2=S)cc1	2.9	x	x	x	x	x	x
O=[N+]([O-])c1ccc(/C=N/N=C/c2ccc([N+](=O)[O-])o2)o1	19.1*	-8.8	-1.4	0.0	17.4	-13.8	-1.8
CCOC(=O)c1c(C)nc(C)c(C(=O)OCC)c1-c1ccccc1	x	-3.2	4.3	-0.8	4.3	x	x
CC(SCc1cc(=O)n2c([nH]c3ccccc32)c1C#N)C(=O)O (stereo unspecified)	10.9*	10.8	-1.4	-2.6	3.8	0.1	-0.2
SMILES	SMARCA2 activ	MC4R antag cAMP	MC4R barr agon	MPTP block	ATG4B inh	SMARCA2 act conf	VP16 Luc act
O=C1C2C(C(=O)N1/N=C/c1ccc([N+](=O)[O-])o1)C1C=CC2C12CC2 (stereo unspecified)	6.0	25.8	-2.5	0.6	9.7	x	x
CC(CCc1ccccc1)NC(=O)C(=O)Nc1ccccc1 (stereo unspecified)	8.9*	3.5	-2.3	-2.4	19.0	11.5*	9.8*
O=C(NCc1cccc(C(F)(F)F)c1)C1C(=O)Nc2ccccc2C(=O)N1C1CCCC1 (stereo unspecified)	-1.3	x	x	-0.4	x	x	x
CCCCC(=O)NNC(=O)CC(=O)Nc1ccccc1C(=O)O	-4.1	13.9	1.3	0.7	-6.2	x	x
Cc1ccccc1/C=N/NC(=O)c1cccnc1	-1.1	-5.1	-1.3	-1.0	-9.5	x	x
O=C(CSc1nnc(-c2ccc(Cl)cc2)n1-c1ccccc1)Nc1ccc2c(c1)OCCO2	0.4	x	x	x	x	x	x
Cc1cc(N2CCNC[C@@H]2C)ccc1N1CCS(=O)(=O)CC1	-1.3	x	x	x	x	x	x
CC(CCc1ccccc1)NC(=O)CN1CCN(c2ccccc2)CC1 (stereo unspecified)	8.7*	3.6	-1.2	0.6	-2.8	-1.5	1.7
O=C(N/N=C/c1ccccn1)c1cccc([N+](=O)[O-])c1	10.8*	1.4	-2.0	-0.5	-5.0	1.5	3.5
CCN(CC)C(=O)CSc1nc(N)c2c3c(sc2n1)CC(C)CC3 (stereo unspecified)	8.3*	-2.0	2.4	1.5	-8.4	4.1	8.1*
CC(COc1cc(F)cc(F)c1)CN1CCC(C(O)(c2ccccc2)c2ccccc2)CC1 (stereo unspecified)	-1.5	x	x	x	x	x	x
COc1cccc(CNC(=O)[C@@H]2CCCN2C(=O)[C@@H]2CCCN2S(=O)(=O)c2ccc(OC)c(C)c2)c1	9.1*	x	x	0.2	x	0.9	0.7
C=C(C)Cn1c(SCC#N)nc2ccccc2c1=O	1.0	13.0	-1.6	1.2	4.8	x	x
N#C/C(=C\c1ccc(O)c(O)c1)C(=O)Nc1ccccc1	9.8*	6.7	0.5	32.6	-1.0	0.0	4.1
O=C(CNCc1cccc2ccccc12)Nc1ccccc1[N+](=O)[O-]	9.7*	-5.6	-0.1	1.8	7.1	-1.7	0.4
NC(=Nc1cccc(F)c1)NC(=O)OCc1ccccc1	1.9	x	x	x	x	x	x
COc1ncnc2c1oc1ccccc12	11.6*	3.9	-2.4	-0.6	5.9	13.4*	6.0*
CC(=O)CCN1CCSCCS1(=O)=O	0.5	x	x	x	x	x	x
